Data on 22 molecules can be found in ChEMBL document CHEMBL3272224, “Synthesis and hypotensive activity of N-alkyl-N"-cyano-N'-pyridylguanidines” (J Med Chem, 1978).

Activity calls are given as the source filed them. The rule behind the calls is not given here.

Data set [1] is described as follows: Toxicity in po dosed Sprague-Dawley rat assessed as mortality after 7 days. Type of data set: organism-based. The note with it: in vivo.
The species named for data set [2] is Rattus norvegicus. Put plainly: Toxicity in rat assessed as effect on contraction of nictitating membranes by preganglionic stimulation. Type of data set: organism-based, Nictitating membrane. The note with it: in vivo.
The subject of data set [3] is Rattus norvegicus. The data set can be described thus: Toxicity in rat assessed as change in cardiac noradrenaline level at 0.1 mg/kg. Type of data set: organism-based, Heart. Also on record: dose 0.1 mg/kg. The note with it: in vivo. In a few lines:
(§1)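 Rats were given single or repeated (5 days) administration, and cardiac noradrenaline levels were measured.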

Data set [4] relates to Rattus norvegicus. The data set can be described thus: Toxicity in rat assessed as change in cardiac noradrenaline level at 0.1 mg/kg for 5 days. Type of data set: organism-based, Heart. Also on record: dose 0.1 mg/kg. The note with it: in vivo, 120 h. Summed up:
as §1

Data set [5] is described as follows: Toxicity in po dosed mouse assessed as mortality after 7 days. The note with it: in vivo.
Data set [6] deals with Rattus norvegicus. Put plainly: Hypotensive activity in spontaneously hypertensive Wistar-Okamoto rat assessed as time required for persistence of hypotensive effect at 0.05 mg/kg, po. Type of data set: functional. In a few lines:
(§2)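 SHR (Wistar-Okamoto), five per dose, were given an oral dose in 0.5% carboxymethylcellulose. Indirect cuff pressure in restrained conscious rats was read before dosing and at 2, 4, 6, 8, 12 and 24 h. Duration (h) was scored while pressure remained 15 mmHg or more below the initial reading.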

Data set [7] concerns Rattus norvegicus. Put plainly: Hypotensive activity in spontaneously hypertensive Wistar-Okamoto rat assessed as time required for persistence of hypotensive effect at 0.01 mg/kg, po. Type of data set: functional. In a few lines:
as §2

The species named for the next data set is Felis catus. Put plainly: Hypotensive activity in decerebrated cat. Type of data set: functional, organism-based.
Data set [8] concerns Rattus norvegicus. Put plainly: Hypotensive activity in spontaneously hypertensive Wistar-Okamoto rat assessed as time required for persistence of hypotensive effect at 0.1 mg/kg, po. Type of data set: functional. Summed up:
as §2

In data set [9] the test system is Canis familiaris. The data set can be described thus: Hypotensive activity in conscious renal hypertensive dog assessed as time required for persistence of hypotensive effect at 0.05 mg/kg, po measured for 8 hrs. Type of data set: functional, Canis lupus familiaris. Summed up:
(§3)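 Conscious renal hypertensive dogs received single oral doses in soft gelatin capsules, three per dose. Indirect standing blood pressure was read before dosing and hourly to 8 h. Duration (h) was the time the pressure stayed 15 mmHg or more below the initial value, which was taken as persistence of the hypotensive effect.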

Data set [10] relates to Rattus norvegicus. Put plainly: Hypotensive activity in spontaneously hypertensive Wistar-Okamoto rat assessed as maximum change in mean blood pressure at 0.01 mg/kg, po relative to control. Type of data set: functional. In a few lines:
(§4)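 Spontaneously hypertensive Wistar-Okamoto rats, five per dose, received compound orally, dissolved or suspended in 0.5% carboxymethylcellulose. Blood pressure was measured indirectly by tail cuff in restrained conscious rats before dosing and at 2, 4, 6, 8, 12 and 24 h. Maximum change was measured after a single administration and given as mean ± error.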

Data set [11] relates to Rattus norvegicus. Put plainly: Hypotensive activity in po dosed spontaneously hypertensive Wistar-Okamoto rat assessed as dose required to cause 30 mmHg fall of blood pressure administered for 5 days. Type of data set: functional. The note with it: 120 h, read-out: MED.
For data set [12], the system named is Canis familiaris. The data set can be described thus: Hypotensive activity in conscious renal hypertensive dog assessed as maximum change in mean blood pressure at 0.1 mg/kg, po measured for 8 hrs relative to control. Type of data set: functional, Canis lupus familiaris. In a few lines: (§5)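 Renal hypertensive dogs, conscious, dosed orally in soft gelatin capsules, three dogs per dose. Mean blood pressure was taken indirectly with an Arteriosonde, standing animals in a semi-insonorized room, just before dosing and then hourly for 8 h. Maximum change was measured after a single administration and given as mean ± error.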

For data set [13], the system named is Rattus norvegicus. The data set can be described thus: Hypotensive activity in spontaneously hypertensive Wistar-Okamoto rat assessed as maximum change in mean blood pressure at 0.1 mg/kg, po relative to control. Type of data set: functional. In a few lines: as §4
Data set [14] has as its system Canis familiaris. Put plainly: Hypotensive activity in conscious renal hypertensive dog assessed as time required for persistence of hypotensive effect at 0.1 mg/kg, po measured for 8 hrs. Type of data set: functional, Canis lupus familiaris. In a few lines:
as §3

Data set [15] concerns Canis familiaris. Put plainly: Hypotensive activity in conscious renal hypertensive dog assessed as maximum change in mean blood pressure at 0.05 mg/kg, po measured for 8 hrs relative to control. Type of data set: functional, Canis lupus familiaris. Summed up: as §5
In data set [16] the test system is Rattus norvegicus. Put plainly: Hypotensive activity in po dosed spontaneously hypertensive Wistar-Okamoto rat relative to guancydine. Type of data set: functional.
Data set [17] relates to Rattus norvegicus. Put plainly: Hypotensive activity in spontaneously hypertensive Wistar-Okamoto rat assessed as maximum change in mean blood pressure at 0.05 mg/kg, po relative to control. Type of data set: functional. In a few lines: as §4
The subject of data set [18] is Canis familiaris. The data set can be described thus: Hypotensive activity in conscious renal hypertensive dog assessed as time required for persistence of hypotensive effect at 0.5 mg/kg, po measured for 8 hrs. Type of data set: functional, Canis lupus familiaris. In a few lines: as §3
Data set [19] concerns Rattus norvegicus. The data set can be described thus: Hypotensive activity in spontaneously hypertensive Wistar-Okamoto rat assessed as time required for persistence of hypotensive effect at 2.5 mg/kg, po. Type of data set: functional. Summed up: as §2
Data set [20] deals with Rattus norvegicus. The data set can be described thus: Hypotensive activity in spontaneously hypertensive Wistar-Okamoto rat assessed as maximum change in mean blood pressure at 1 mg/kg, po relative to control. Type of data set: functional. Summed up: as §4
Data set [21] relates to Rattus norvegicus. Put plainly: Hypotensive activity in spontaneously hypertensive Wistar-Okamoto rat assessed as maximum change in mean blood pressure at 2.5 mg/kg, po relative to control. Type of data set: functional. Summed up: as §4
Data set [22] has as its system Canis familiaris. Put plainly: Hypotensive activity in conscious renal hypertensive dog assessed as maximum change in mean blood pressure at 1 mg/kg, po measured for 8 hrs relative to control. Type of data set: functional, Canis lupus familiaris. In a few lines: as §5
The test system of data set [23] is Canis familiaris. Put plainly: Hypotensive activity in conscious renal hypertensive dog assessed as maximum change in mean blood pressure at 0.5 mg/kg, po measured for 8 hrs relative to control. Type of data set: functional, Canis lupus familiaris. Summed up: as §5
Data set [24] concerns Rattus norvegicus. The data set can be described thus: Hypotensive activity in spontaneously hypertensive Wistar-Okamoto rat assessed as time required for persistence of hypotensive effect at 1 mg/kg, po. Type of data set: functional. Summed up: as §2
Data set [25] has as its system Canis familiaris. Put plainly: Hypotensive activity in conscious renal hypertensive dog assessed as time required for persistence of hypotensive effect at 1 mg/kg, po measured for 8 hrs. Type of data set: functional, Canis lupus familiaris. In a few lines: as §3

Consider `CCC(C)(C)NC(=NC#N)Nc1cccnc1`, for which the figures for the median lethal dose (LD50) at 168 h in data set [1] and in [5] were 14 mg/kg and > 1000 mg/kg, respectively. The Activity result in the data set listed under Rattus norvegicus [2], in the data set with Rattus norvegicus [3] and in the data set with Rattus norvegicus [4] was “Non-toxic” throughout.
For the molecule `CCC(C)(C)/N=C(\NC#N)Nc1cccnc1`, the Time in the data set with Rattus norvegicus [6] is 4 h; in the data set with Rattus norvegicus [7], 2 h; in the data set with Rattus norvegicus [8], 4 h; with Canis familiaris [9] it was 4 h; in the data set with Canis familiaris [14] it was >6 h. Moreover, the result in the data set filed under Felis catus was Active. The Activity in the data set with Rattus norvegicus [10] is on record as -27 mmHg; in the data set on Canis familiaris [12], -69 mmHg; in the data set with Rattus norvegicus [13] it was >-100 mmHg; with Canis familiaris [15] it was -41 mmHg; in the data set on Rattus norvegicus [17], -72 mmHg. The minimal effective dose in the data set with Rattus norvegicus [11] was 0.1 mg/kg. The “fold change (FC)” value with Rattus norvegicus [16] is 100.
For the molecule `NNc1nncc2ccccc12` [HYDRALAZINE], the LD50 at 168 h in data set [1] amounted to 107 mg/kg. Besides, the Time with Canis familiaris [18] is 2 h; in the data set on Rattus norvegicus [19], >8 h; with Rattus norvegicus [24], 4 h; in the data set on Canis familiaris [25], 6 h. For the same molecule, the Activity in the data set with Rattus norvegicus [20] was -36 mmHg; in the data set with Rattus norvegicus [21], -64 mmHg; in the data set on Canis familiaris [22], -42 mmHg; in the data set on Canis familiaris [23], -21 mmHg.
With `CCC(C)(C)N/C(=N\C(=O)C(F)(F)F)Nc1cccnc1`, the minimal effective dose with Rattus norvegicus [11] was > 50 mg/kg. Moreover, the LD50 at 168 h in data set [5] was > 1000 mg/kg.
Take `CC(C)(C)C/N=C(/NC#N)Nc1cccnc1`: in the data set with Rattus norvegicus [11], the minimal effective dose came out at 2.5 mg/kg. Further, the LD50 at 168 h in data set [5] was > 1000 mg/kg.
For the molecule `N#CN/C(=N\c1cccnc1)N1CCCCC1`, the minimal effective dose with Rattus norvegicus [11] was found to be 20 mg/kg. Also, the median lethal dose (LD50) at 168 h in data set [5] is > 1000 mg/kg.
In the case of `CC(C)(C)N/C(=N\O)Nc1cccnc1`, the minimal effective dose with Rattus norvegicus [11] is > 35 mg/kg. Also, in data set [5], the LD50 at 168 h is 1000 mg/kg.
Taken in the same sequence, the figures for `COc1ccc(/N=C(\NC#N)NC(C)(C)C)c(OC)n1` were > 50 mg/kg and > 1000 mg/kg.
For `CCC(C)(C)N/C(=N\C#N)Nc1ccc(OC)cc1`, in the data set on Rattus norvegicus [11], the minimal effective dose turned out to be 50 mg/kg. The LD50 at 168 h in data set [5] was > 1000 mg/kg.
The like results for `CCC(C)(CC)/N=C(\NC#N)Nc1ccncc1` were, in that order, 0.5 mg/kg and 300 mg/kg.
For the molecule `CCC(C)(C)N/C(=N\C=O)Nc1cccnc1`, in the data set with Rattus norvegicus [11], the minimal effective dose was > 20 mg/kg. Moreover, the 50% lethal dose (LD50) at 168 h in data set [5] turned out to be 600 mg/kg.
With `CCC(C)(C)N/C(=N\C(N)=O)Nc1cccnc1`, the minimal effective dose in the data set on Rattus norvegicus [11] was > 50 mg/kg. Besides, the LD50 at 168 h in data set [5] was > 1000 mg/kg.
The like results for `CCn1nc(C)cc1N/C(=N/C#N)NC(C)(C)C` were, in that order, 10 mg/kg and > 1000 mg/kg.
Consider `CC(C)CC(C)(C)/N=C(\NC#N)Nc1cccnc1`, for which the minimal effective dose in the data set with Rattus norvegicus [11] is 2.5 mg/kg. The LD50 at 168 h in data set [5] is > 1000 mg/kg.
`N#CN/C(=N\CC1CCCO1)Nc1cccnc1` (stereo not given): in the data set on Rattus norvegicus [11], the minimal effective dose came out at 50 mg/kg. Also, in [5], the LD50 at 168 h was > 1000 mg/kg.
Taken in the same sequence, the figures for `Cc1cccc(C)c1/N=C(\NC#N)Nc1cccnc1` were 50 mg/kg and > 1000 mg/kg.
On to `CC(=O)Nc1ccc(N/C(=N/C#N)NC(C)(C)C)cc1`, for which the minimal effective dose in the data set on Rattus norvegicus [11] was > 50 mg/kg. In addition, in data set [5], the LD50 at 168 h was > 1000 mg/kg.
Take `CC(C)CC(C)(C)/N=C(\NC#N)Nc1ccncc1`: the minimal effective dose in the data set with Rattus norvegicus [11] came to 20 mg/kg. Further, in data set [5], the 50% lethal dose (LD50) at 168 h was > 1000 mg/kg.
In the case of `CCC(C)/N=C(\NC#N)Nc1cccnc1` (stereo not given), in the data set on Rattus norvegicus [11], the minimal effective dose turned out to be 20 mg/kg. Further, the LD50 at 168 h in data set [5] is > 1000 mg/kg.
Taken in the same sequence, the figures for `CCC(C)(C)N/C(=N\c1cnccn1)Nc1cccnc1` were 25 mg/kg and 800 mg/kg.
For the molecule `N#CN/C(=N\CCc1ccccc1)Nc1cccnc1`, in the data set on Rattus norvegicus [11], the minimal effective dose came to 50 mg/kg. Besides, in data set [5], the LD50 at 168 h was > 1000 mg/kg.
As to `CC(C)(C)/N=C(\NC#N)Nc1cncc(Br)c1`, the minimal effective dose in the data set with Rattus norvegicus [11] was 0.5 mg/kg. Moreover, in data set [5], the median lethal dose (LD50) at 168 h amounted to 600 mg/kg.
